Measured values from paper PMC6319256 (Bioorganic & medicinal chemistry letters, 2018).
“Also recorded” adds a separate entry of the source.

How the values were obtained:
K-Ras^G12C = conditions: cited from earlier work
Cathepsin B [1] = target: T1, Cathepsin B (Homo sapiens, UniProt P07858); conditions: cited from earlier work; for kinact: cathepsin B, range stated for both compounds and both enzymes
cathepsin L [2] = target: T2, cathepsin L (Homo sapiens, UniProt P07711); conditions: cited from earlier work; for kinact: cathepsin L, range stated for both compounds and both enzymes
cathepsin L [3] = target: T2, cathepsin L; assay: Cathepsin L inhibition kinetics; assay type: biochemical
Calpain I = target: T3, Calpain I (Homo sapiens, UniProt P07384); assay: Calpain I inhibition with and without preincubation; assay type: biochemical; conditions: with and without preincubation of the inhibitor
T3 sequence (P07384 1-714): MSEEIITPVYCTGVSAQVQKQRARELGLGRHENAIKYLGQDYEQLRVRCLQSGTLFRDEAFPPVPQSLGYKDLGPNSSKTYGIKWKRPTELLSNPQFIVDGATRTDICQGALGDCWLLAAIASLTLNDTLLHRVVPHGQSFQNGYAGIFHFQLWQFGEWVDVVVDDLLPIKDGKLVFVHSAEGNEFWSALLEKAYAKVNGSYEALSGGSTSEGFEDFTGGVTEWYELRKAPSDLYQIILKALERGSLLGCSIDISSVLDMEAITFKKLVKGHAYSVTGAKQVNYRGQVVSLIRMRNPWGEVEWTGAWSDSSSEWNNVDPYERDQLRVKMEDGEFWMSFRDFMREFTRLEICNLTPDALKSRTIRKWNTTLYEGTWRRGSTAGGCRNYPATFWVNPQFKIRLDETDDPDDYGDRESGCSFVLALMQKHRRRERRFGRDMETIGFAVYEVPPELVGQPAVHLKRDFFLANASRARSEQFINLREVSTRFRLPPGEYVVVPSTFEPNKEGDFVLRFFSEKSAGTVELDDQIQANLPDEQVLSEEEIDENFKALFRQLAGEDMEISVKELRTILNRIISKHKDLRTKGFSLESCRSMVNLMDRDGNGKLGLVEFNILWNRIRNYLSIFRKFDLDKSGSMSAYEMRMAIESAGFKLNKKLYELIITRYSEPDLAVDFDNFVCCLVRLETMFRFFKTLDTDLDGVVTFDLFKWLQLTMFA
T3 sequence (P04632 1-268 partner): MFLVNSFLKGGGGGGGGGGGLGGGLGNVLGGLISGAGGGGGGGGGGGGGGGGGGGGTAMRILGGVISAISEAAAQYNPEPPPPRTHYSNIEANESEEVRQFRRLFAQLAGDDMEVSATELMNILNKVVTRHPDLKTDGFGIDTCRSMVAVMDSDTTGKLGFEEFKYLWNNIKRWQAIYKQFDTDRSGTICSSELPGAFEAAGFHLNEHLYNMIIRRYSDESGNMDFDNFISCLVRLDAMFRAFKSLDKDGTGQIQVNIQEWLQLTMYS

USP8 = target: T4, USP8 (Homo sapiens, UniProt P40818); assay: USP8 inhibition with and without preincubation; assay type: biochemical; conditions: with and without preincubation of the inhibitor
T4 sequence (P40818 1-1118): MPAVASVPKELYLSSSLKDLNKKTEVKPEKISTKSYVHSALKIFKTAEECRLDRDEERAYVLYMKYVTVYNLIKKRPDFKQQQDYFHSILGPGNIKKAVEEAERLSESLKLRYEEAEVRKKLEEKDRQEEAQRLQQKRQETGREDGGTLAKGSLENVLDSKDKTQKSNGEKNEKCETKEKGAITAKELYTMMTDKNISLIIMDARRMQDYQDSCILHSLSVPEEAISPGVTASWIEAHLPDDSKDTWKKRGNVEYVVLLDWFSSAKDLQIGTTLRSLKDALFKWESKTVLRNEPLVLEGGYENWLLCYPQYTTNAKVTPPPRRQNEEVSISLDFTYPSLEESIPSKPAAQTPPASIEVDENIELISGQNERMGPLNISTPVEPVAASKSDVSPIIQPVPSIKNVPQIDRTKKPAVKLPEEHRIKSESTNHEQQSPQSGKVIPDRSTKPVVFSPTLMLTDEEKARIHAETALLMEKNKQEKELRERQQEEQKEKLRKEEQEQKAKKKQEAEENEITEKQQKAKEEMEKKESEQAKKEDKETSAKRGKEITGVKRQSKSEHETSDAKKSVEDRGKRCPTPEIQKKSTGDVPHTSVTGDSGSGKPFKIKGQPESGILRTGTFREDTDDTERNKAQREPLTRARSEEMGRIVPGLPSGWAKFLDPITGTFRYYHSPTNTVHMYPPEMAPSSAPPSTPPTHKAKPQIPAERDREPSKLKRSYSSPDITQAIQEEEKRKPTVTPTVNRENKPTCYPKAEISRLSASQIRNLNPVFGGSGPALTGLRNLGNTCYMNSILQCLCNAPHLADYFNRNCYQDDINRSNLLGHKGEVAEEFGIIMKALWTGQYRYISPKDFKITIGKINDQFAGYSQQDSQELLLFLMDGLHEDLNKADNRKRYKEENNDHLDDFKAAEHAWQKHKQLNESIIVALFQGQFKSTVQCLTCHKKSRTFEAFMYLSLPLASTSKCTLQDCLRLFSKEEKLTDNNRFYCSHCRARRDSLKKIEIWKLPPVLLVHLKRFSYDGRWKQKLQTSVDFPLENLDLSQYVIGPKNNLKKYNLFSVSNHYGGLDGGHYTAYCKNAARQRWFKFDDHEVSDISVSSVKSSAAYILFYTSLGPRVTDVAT

cathepsin L [4] = target: T2, cathepsin L; assay: Irreversibility study; assay type: biochemical; conditions: 50 μM compound preincubated with Cathepsin L (10 nM), gel filtration
Summary of the method: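 Test compound at 50 μM was preincubated with cathepsin L at 10 nM, then passed through a desalting spin column. Flow-through aliquots were assayed for recovery of enzyme activity at several time points.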

Cathepsin B [5] = target: T1, Cathepsin B; assay: Cathepsin B inhibition with and without preincubation; assay type: biochemical; conditions: with and without preincubation of the inhibitor

T2 sequence (P07711 114-333): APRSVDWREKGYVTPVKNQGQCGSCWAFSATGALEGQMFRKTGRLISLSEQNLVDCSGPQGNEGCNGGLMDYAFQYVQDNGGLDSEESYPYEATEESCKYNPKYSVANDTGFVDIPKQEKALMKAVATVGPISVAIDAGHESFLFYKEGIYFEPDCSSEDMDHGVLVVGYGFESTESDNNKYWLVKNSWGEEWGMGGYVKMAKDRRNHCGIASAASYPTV

**Q.** For `C=CC(=O)N1CCN(c2ncnc3c(F)c(-c4c(O)cccc4F)c(Cl)cc23)CC1` [ARS-1620], which activity in vivo (K-Ras^G12C) is on record?
**A.** Its activity in vivo is “active in vivo”.

**Q.** Which kinact (Cathepsin B [1]) does the source give for `O=C(N[C@H](/C=C/S(=O)(=O)c1ccccc1)CCc1ccccc1)[C@H](Cc1ccccc1)NC(=O)N1CCOCC1` [compound 7] here?
**A.** Its kinact is 0.17 to 0.36 s⁻¹.

**Q.** What about the kinact (cathepsin L [2]) of the same compound?
**A.** The kinact was 0.17 to 0.36 s⁻¹.

**Q.** What about the “selectivity cathepsin L vs B as judged by Ki values” (cathepsin L [2]) of the same compound?
**A.** Its value is “more selective at inhibiting cathepsin L”.

**Q.** Which results are given for `O=C(N[C@H](/C=C/S(=O)(=O)c1ccccc1)CCc1ccccc1)[C@H](Cc1cc(I)c(O)c(I)c1)NC(=O)N1CCOCC1` [compound 8]?
**A.** kinact (Cathepsin B [1]): 0.17 to 0.36 s⁻¹; potency for cathepsin B (kinact/Ki values) (Cathepsin B [1]; relative to compound 7): increased potency; kinact (cathepsin L [2]): 0.17 to 0.36 s⁻¹; selectivity cathepsin L vs B as judged by Ki values (cathepsin L [2]): reversed selectivity

**Q.** For `C[C@@H](Oc1ccc(Br)cc1Br)C(=O)NC/C=C/S(C)(=O)=O` [compound 11], which “inhibition of cathepsin L” value (cathepsin L [3]) is on record?
**A.** The value was “time and dose dependent inhibition”.

**Q.** Which results are given for `CS(=O)(=O)/C=C/CNC(=O)COc1ccc(Br)cc1Br` [compound 13]?
**A.** inhibition of Calpain I (Calpain I): did not inhibit; also recorded: does not inhibit; inhibition of USP8 (USP8): did not inhibit; also recorded: does not inhibit; mode of inhibition (shift of substrate Km) (cathepsin L [3]; varying concentrations of compound): substrate competitive inhibitor; reversibility of inhibition (cathepsin L [4]): irreversibly; inhibition of Cathepsin B (Cathepsin B [5]): did not inhibit; also recorded: does not inhibit
